Measured values as given in ChEMBL document CHEMBL4715798, “Structure-Based Optimization of Multifunctional Agonists for Opioid and Neuropeptide FF Receptors with Potent Nontolerance Forming Analgesic Activities” (J Med Chem, 2016).
Activity calls are given as the source filed them. No cut-off for these calls is given here. Non-standard residues stand in square brackets, D forms with d. Residues, ends and D or L forms follow the SMILES beside them. NMeY = CN[C@@H](Cc1ccc(O)cc1)C(=O)O; NMeF = CN[C@@H](Cc1ccccc1)C(=O)O

Tests used:
[1] = molecular target: T1, Neuropeptide FF receptor 2 (Homo sapiens, UniProt Q9Y5X5); test: Agonist activity at NPFFR2 (unknown origin) expressed in HEK293-A cells assessed as reduction in forskolin-induced cAMP accumulation incubated for 30 mins by competition PKA binding assay relative to Tyr-D-Ala-Gly-Phe-Gln-Pro-Gln-Arg-Phe-NH2; format: functional, cell-based
Procedure, shortened: (§1)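 cAMP functional read-out in transfected cells. Log EC50 ± standard error was obtained by nonlinear regression of data from at least three independent experiments run in duplicate.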

Mus musculus [2] = test: Antinociceptive activity in icv dosed mouse assessed as inhibition of phase II flinching behaviors by formalin-induced nociceptive behavioral test; format: functional
[3] = molecular target: T2, Neuropeptide FF receptor 1 (Homo sapiens, UniProt Q9GZQ6); test: Agonist activity at NPFFR1 (unknown origin) expressed in HEK293-A cells assessed as reduction in forskolin-induced cAMP accumulation incubated for 30 mins by competition PKA binding assay; format: functional, cell-based; conditions: read-out: EC50; procedure, shortened: as §1
[4] = molecular target: T1, Neuropeptide FF receptor 2; test: Agonist activity at NPFFR2 (unknown origin) expressed in HEK293-A cells assessed as reduction in forskolin-induced cAMP accumulation incubated for 30 mins by competition PKA binding assay; format: functional, cell-based; conditions: read-out: EC50; procedure, shortened: as §1
[5] = molecular target: T3, Delta-type opioid receptor (Homo sapiens, UniProt P41143); test: Agonist activity at delta opioid receptor (unknown origin) expressed in HEK293-A cells assessed as reduction in forskolin-induced cAMP accumulation incubated for 30 mins by competition PKA binding assay relative to Tyr-D-Ala-Gly-Phe-Gln-Pro-Gln-Arg-Phe-NH2; format: functional, cell-based; conditions: filed as agonist; procedure, shortened: as §1
Mus musculus [6] = test: Antinociceptive activity in mouse assessed as development of tolerance dosed repeated icv injections for 6 days by radiant heat tail-flick test; format: functional, organism-based; conditions: time 6.0 day
Procedure, shortened: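 Tail-flick test in mice. Peptide was given icv once daily for 6 days at a fixed dose. Antinociceptive responses to the same dose on day 1 and day 6 were compared to judge tolerance. Values are mean ± SEM.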

Mu-type opioid receptor [7] = molecular target: T4, Mu-type opioid receptor (Homo sapiens, UniProt P35372); test: Agonist activity at mu opioid receptor (unknown origin) expressed in HEK293-A cells assessed as reduction in forskolin-induced cAMP accumulation incubated for 30 mins by competition PKA binding assay relative to Tyr-D-Ala-Gly-Phe-Gln-Pro-Gln-Arg-Phe-NH2; format: functional, cell-based; conditions: filed as agonist; procedure, shortened: as §1
[8] = molecular target: T3, Delta-type opioid receptor; test: Agonist activity at delta opioid receptor (unknown origin) expressed in HEK293-A cells assessed as reduction in forskolin-induced cAMP accumulation incubated for 30 mins by competition PKA binding assay; format: functional, cell-based; procedure, shortened: as §1
[9] = molecular target: T2, Neuropeptide FF receptor 1; test: Agonist activity at NPFFR1 (unknown origin) expressed in HEK293-A cells assessed as reduction in forskolin-induced cAMP accumulation incubated for 30 mins by competition PKA binding assay relative to Tyr-D-Ala-Gly-Phe-Gln-Pro-Gln-Arg-Phe-NH2; format: functional, cell-based; conditions: filed as agonist; procedure, shortened: as §1
Mu-type opioid receptor [10] = molecular target: T4, Mu-type opioid receptor; test: Agonist activity at mu opioid receptor (unknown origin) expressed in HEK293-A cells assessed as reduction in forskolin-induced cAMP accumulation incubated for 30 mins by competition PKA binding assay; format: functional, cell-based; procedure, shortened: as §1
Mus musculus [11] = test: Antinociceptive activity in icv dosed mouse assessed as inhibition of phase I flinching behaviors by formalin-induced nociceptive behavioral test; format: functional
Mus musculus [12] = organism: Mus musculus; test: Antinociceptive activity in mouse; format: functional
[13] = molecular target: Kappa-type opioid receptor (Homo sapiens, UniProt P41145); test: Agonist activity at kappa opioid receptor (unknown origin) expressed in HEK293-A cells assessed as reduction in forskolin-induced cAMP accumulation incubated for 30 mins by competition PKA binding assay; format: functional, cell-based; procedure, shortened: as §1
Mus musculus [14] = test: Antinociceptive activity in mouse dosed repeated icv injections for 6 days by radiant heat tail-flick test; format: functional; conditions: time 6 day
Procedure, shortened: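 Mice received the same icv dose once daily for 6 days in the radiant heat tail-flick test. Tolerance was judged by comparing the antinociceptive response on day 1 with day 6. Values are mean ± SEM.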

[15] = molecular target: T2, Neuropeptide FF receptor 1; test: Agonist activity at NPFFR1 (unknown origin) expressed in HEK293-A cells assessed as reduction in forskolin-induced cAMP accumulation at 10 uM incubated for 30 mins by competition PKA binding assay relative to Tyr-D-Ala-Gly-Phe-Gln-Pro-Gln-Arg-Phe-NH2; format: functional, cell-based; procedure, shortened: as §1
Mus musculus [16] = test: Antinociceptive activity in mouse assessed as time for peak antinociceptive effect dosed repeated icv injections for 6 days by radiant heat tail-flick test; format: functional; conditions: time 6 day
Mus musculus [17] = test: Antinociceptive activity in mouse at 50 pmol, […] pre-treated with 10 nmol, icv delta opioid receptor antagonist naltrindole 20 mins prior to test compound dosing by radiant heat tail-flick test; format: functional, organism-based
Mus musculus [18] = test: Antinociceptive activity in mouse at 50 pmol, […] pre-treated with 10 nmol, icv nonselective NPFF receptor antagonist RF9 by radiant heat tail-flick test; format: functional, organism-based
Mus musculus [19] = test: Antinociceptive activity in mouse model of CFA-induced chronic inflammatory pain assessed as reduction in tactile hyperalgesia at 30 pmol, icv dosed once daily for 6 days; format: functional, organism-based; conditions: time 6.0 day
[20] = Toxicity in mouse assessed as latency to fall off the rod at 30 mg/kg, ip measured after 10 to 30 mins by rotarod test; format: organism-based; conditions: in vivo, time 10-30 min
Mus musculus [21] = test: Antinociceptive activity in mouse at 50 pmol, […] pre-treated with 10 nmol, icv mu opioid receptor antagonist beta-funaltrexamine 4 hrs prior to test compound dosing by radiant heat tail-flick test; format: functional, organism-based
Mus musculus [22] = test: Antinociceptive activity in ip dosed mouse by radiant heat tail-flick test; format: functional
Mus musculus [23] = test: Antinociceptive activity in icv dosed mouse model of CFA-induced chronic inflammatory pain assessed as reduction in tactile hyperalgesia measured after 15 to 90 mins post dose; format: functional; conditions: time 15-90 min
Mus musculus [24] = test: Antinociceptive activity in mouse at 50 pmol, […] pre-treated with 10 nmol, icv kappa opioid receptor antagonist nor-binaltorphimine 30 mins prior to test compound dosing by radiant heat tail-flick test; format: functional, organism-based
[25] = Toxicity in mouse assessed as latency to fall off the rod at 200 pmol, icv measured after 10 to 30 mins by rotarod test; conditions: in vivo, icv_or_intrathecal, time 10-30 min
Mus musculus [26] = test: Antinociceptive activity in mouse assessed as time duration of antinociceptive effect dosed repeated icv injections for 6 days by radiant heat tail-flick test; format: functional; conditions: time 6 day
[27] = Half life in mouse brain membrane homogenate at 10 uM by HPLC analysis; format: ADME, cell membranes
Mus musculus [28] = test: Antinociceptive activity in mouse at 50 pmol, […] pre-treated with 5 nmol, icv opioid receptor antagonist naloxone 10 mins prior to test compound dosing by radiant heat tail-flick test; format: functional, organism-based
[29] = molecular target: T3, Delta-type opioid receptor; test: Agonist activity at delta opioid receptor (unknown origin) expressed in HEK293-A cells assessed as reduction in forskolin-induced cAMP accumulation at 10 uM incubated for 30 mins by competition PKA binding assay relative to Tyr-D-Ala-Gly-Phe-Gln-Pro-Gln-Arg-Phe-NH2; format: functional, cell-based; conditions: filed as agonist; procedure, shortened: as §1
Mus musculus [30] = test: Antinociceptive activity in mouse model of CFA-induced chronic inflammatory pain assessed as reduction in tactile hyperalgesia at 3 nmol, icv dosed once daily for 6 days; format: functional, organism-based; conditions: time 6.0 day
Mus musculus [31] = test: Antinociceptive activity in mouse model of CFA-induced chronic inflammatory pain assessed as reduction in tactile hyperalgesia at 3 nmol, icv after 15 to 90 mins; format: functional, organism-based; conditions: time 15-90 min

Row | SMILES | Emax ([1]; filed as agonist) [%] | EC50 [3] [nM] | EC50 [4] [nM] | Emax [5] [%] | Activity (Mus musculus [6]) | Emax (Mu-type opioid receptor [7]) [%] | EC50 [8] [nM] | Emax [9] [%] | EC50 (Mu-type opioid receptor [10]; read-out: EC50) [nM] | EC50 [13] [nM] | ED50 (Mus musculus [14]) [nmol] | Emax [15] [%] | also measured
1 | C[C@@H](NC(=O)[C@@H](N)Cc1ccc(O)cc1)C(=O)NCC(=O)N[C@@H](Cc1ccccc1)C(=O)N[C@@H](CCC(N)=O)C(=O)N1CCC[C@H]1C(=O)N[C@@H](CCC(N)=O)C(=O)N[C@@H](CCCNC(=N)N)C(=O)N[C@@H](Cc1ccccc1)C(N)=O (H-Y[dA]GFQPQRF-NH2) | 58.4 | 591 | 185 | 82.2 | Active | 92.4 | 587 | 59.9 | 308 | 564 | 0.533 | – | ED50 (Mus musculus [2]): 1140 pmol; ED50 (Mus musculus [11]): 120 pmol; ED50 (Mus musculus [12]): 0.39 nmol
2 | C[C@@H](NC(=O)[C@@H](N)Cc1ccc(O)cc1)C(=O)NCC(=O)N[C@@H](Cc1ccccc1)C(=O)N[C@H](C)C(=O)N1CCC[C@H]1C(=O)N[C@@H](CCC(N)=O)C(=O)N[C@@H](CCCNC(=N)N)C(=O)N[C@@H](Cc1ccccc1)C(N)=O (H-Y[dA]GF[dA]PQRF-NH2) | 45.9 | – | 5010 | 85.3 | Active | 85.6 | 810 | – | 249 | – | 0.3361 | 15.1 | EC50 (Mu-type opioid receptor [10]; read-out: pEC50 (converted)): 245 nM
3 | CC(C)C[C@@H](NC(=O)[C@H](Cc1ccccc1)NC(=O)CNC(=O)[C@@H](C)NC(=O)[C@@H](N)Cc1ccc(O)cc1)C(=O)N1CCC[C@H]1C(=O)N[C@@H](CCC(N)=O)C(=O)N[C@@H](CCCNC(=N)N)C(=O)N[C@@H](Cc1ccccc1)C(N)=O (H-Y[dA]GF[dL]PQRF-NH2) | – | – | 651 | 86.4 | Active | 86.3 | 56.9 | – | 583 | – | 0.4367 | 30.7 | Emax [1]: 37.2%
4 | CSCC[C@@H](NC(=O)[C@H](Cc1ccccc1)NC(=O)CNC(=O)[C@@H](C)NC(=O)[C@@H](N)Cc1ccc(O)cc1)C(=O)N1CCC[C@H]1C(=O)N[C@@H](CCC(N)=O)C(=O)N[C@@H](CCCNC(=N)N)C(=O)N[C@@H](Cc1ccccc1)C(N)=O (H-Y[dA]GF[dM]PQRF-NH2) | 70.2 | – | 318 | 78.4 | Active | 89.7 | 120 | – | 409 | 2460 | 0.3986 | 26.6 | –
5 | C[C@@H](NC(=O)[C@@H](N)Cc1ccc(O)cc1)C(=O)NCC(=O)N(C)[C@@H](Cc1ccccc1)C(=O)NCC(=O)N1CCC[C@H]1C(=O)N[C@@H](CCC(N)=O)C(=O)N[C@@H](CCCNC(=N)N)C(=O)N[C@@H](Cc1ccccc1)C(N)=O (H-Y[dA]G[NMeF]GPQRF-NH2) | 73.3 | 973 | 311 | 85.4 | Active | 81.6 | 575 | 69.8 | 38.6 | 1490 | 0.0163 | – | Time (Mus musculus [16]): 20 min; Activity (Mus musculus [17]): inactive; Activity (Mus musculus [18]): Active; Activity (Mus musculus [2]): Dose-dependent effect; ED50 (Mus musculus [2]): 103.4 pmol; Activity (Mus musculus [19]): Active; Activity [20]: Non-Toxic; Activity (Mus musculus [21]): Active; Activity (Mus musculus [22]): Dose-dependent effect; ED50 (Mus musculus [22]): 26.6 mg/kg; Activity (Mus musculus [23]): Dose-dependent effect; ED50 (Mus musculus [23]): 3.92 pmol; Activity (Mus musculus [24]): Active; Activity [25]: Non-Toxic; Time (Mus musculus [26]): >60 min; Activity (Mus musculus [11]): Dose-dependent effect; ED50 (Mus musculus [11]): 18.8 pmol; half-life at 10 µM [27]: 1.44 h; Activity (Mus musculus [28]): inactive
6 | C[C@@H](NC(=O)[C@@H](N)Cc1ccc(O)cc1)C(=O)NCC(=O)N(C)[C@@H](Cc1ccccc1)C(=O)N[C@@H](CCC(N)=O)C(=O)N1CCC[C@H]1C(=O)N[C@@H](CCC(N)=O)C(=O)N[C@@H](CCCNC(=N)N)C(=O)N[C@@H](Cc1ccccc1)C(N)=O (H-Y[dA]G[NMeF]QPQRF-NH2) | 54.5 | 289 | 272 | 84.9 | Active | 91.6 | 157 | 67.7 | 20.1 | 31 | 0.3862 | – | –
7 | CN[C@@H](Cc1ccc(O)cc1)C(=O)N[C@H](C)C(=O)NCC(=O)N[C@@H](Cc1ccccc1)C(=O)N[C@@H](CCC(N)=O)C(=O)N1CCC[C@H]1C(=O)N[C@@H](CCC(N)=O)C(=O)N[C@@H](CCCNC(=N)N)C(=O)N[C@@H](Cc1ccccc1)C(N)=O (H-[NMeY][dA]GFQPQRF-NH2) | 49.5 | 928 | 132 | – | Active | 86.7 | – | 72.4 | 196 | 2590 | 1.298 | – | Emax [29]: 70%
8 | CN1CC[C@]23c4c5ccc(O)c4O[C@H]2[C@@H](O)C=C[C@H]3[C@H]1C5 [MORPHINE] | – | – | – | – | – | – | – | – | – | – | – | – | Activity (Mus musculus [30]): inactive; Activity (Mus musculus [31]): Active; ED50 (Mus musculus [12]): 1.02 nmol
